Data reported in ChEMBL document CHEMBL5653614, “Rescue of fragile X syndrome phenotypes in Fmr1 KO mice by the small-molecule PAK inhibitor FRAX486” (Proc Natl Acad Sci U S A, 2013).
Active and inactive are the calls of the source. The calls are words filed in the database; no cut-off is given here.

Key:
[1] = Toxicity in FVB.129P2-Pde6b+ Tyr c-ch/AntJ wild type mouse assessed as body weight change at 20 mg/kg,sc for 21 days; format: organism-based; settings: in vivo, 504 h, time 21 day
Mus musculus [2] = assay: Protective activity in Fmr1 knockout FVB.129P2-Fmr1tm1Cgr/J mouse assessed as decrease in apical dendritic spine density in layer II/III pyramidal neurons segment 4 at 20 mg/kg, sc and measured after 8 hrs by Golgi-Cox technique analysis; format: functional, organism-based
In short: (§1)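 Adult male WT and Fmr1 KO FVB mice given 20 mg/kg s.c. or vehicle; brains collected 8 h later and Golgi stained. Apical dendrites of layer II/III pyramidal neurons in temporal cortex, originating 50–100 µm from the soma, were divided into ten 10-µm segments and spines counted. 40–60 neurons from 4–6 mice per group; one-way ANOVA.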

[3] = target: Serine/threonine-protein kinase PAK 2 (Homo sapiens, UniProt Q13177); assay: Inhibition of PAK2 (unknown origin) by Z'-LYTE functional assay
In short: (§2)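 Full-length PAK isoforms phosphorylating an optimized peptide substrate in a Z-LYTE biochemical kinase assay, 10-point inhibitor titration. Duplicates (n = 2, mean ± SEM) plotted semilog; IC50 from a variable-slope sigmoidal dose–response fit.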

Mus musculus [4] = assay: Protective activity in FVB.129P2-Pde6b+ Tyr c-ch/AntJ wild type mouse assessed as increase in testicular weight at 20 mg/kg, sc for 21 days; format: functional, organism-based; settings: time 21.0 day
[5] = Drug uptake in FVB.129P2 mouse brain at 20 mg/kg,sc for 5 days and measured after 24 hrs by LC-MS/MS analysis; format: ADME, organism-based; settings: in vivo, 120 h, time 5 day
In short: (§3)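 Mice dosed s.c. at 20 mg/kg once daily for up to 5 d; plasma and forebrain sampled 24 h after the last injection. Brain homogenized in 2 volumes of cold PBS; levels measured by LC-MS/MS. n = 3–4, mean ± SEM.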

Mus musculus [6] = assay: Protective activity in Fmr1 FVB.129P2-Pde6b+ Tyr c-ch/AntJ wild type mouse assessed as change in basal dendritic spine density in cortical neuron at 20 mg/kg, sc and measured after 8 hrs by Golgi-Cox technique analysis; format: functional, organism-based; settings: Cortical neurone
[7] = Drug concentration in FVB.129P2 mouse brain at 20 mg/kg,sc and measured from 8 to 18 hrs by LC-MS/MS analysis; format: ADME, organism-based; settings: in vivo, time 8-18 hrs
In short: (§4)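 WT FVB.129P2 mice got one s.c. injection of 20 mg/kg (2 mg/mL in 20% hydroxypropyl-β-cyclodextrin). Blood and forebrain were collected at time points from 15 min to 24 h. Forebrain was weighed, snap-frozen and homogenized in 2 volumes of cold PBS. Drug quantified by LC-MS/MS. n = 2–3, mean ± SEM.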

[8] = Drug concentration in FVB.129P2 mouse brain at 20 mg/kg,sc and measured after 1 hrs by LC-MS/MS analysis; format: ADME, organism-based; settings: read-out: Ct; in short: as §4
[9] = Drug uptake in FVB.129P2 mouse plasma at 20 mg/kg,sc for 5 days and measured after 24 hrs by LC-MS/MS analysis; format: ADME, organism-based; settings: in vivo, 120 h, time 5 day; in short: as §3
Mus musculus [10] = assay: Protective activity in Fmr1 knockout FVB.129P2-Fmr1tm1Cgr/J mouse assessed as decrease in apical dendritic spine density in layer II/III pyramidal neurons segment 2 at 20 mg/kg, sc and measured after 8 hrs by Golgi-Cox technique analysis; format: functional, organism-based; in short: as §1
Mus musculus [11] = assay: (§5) Anti-seizure activity against 124dB loud auditory stimulus induced Fmr1 knockout FVB.129P2-Fmr1tm1Cgr/J mouse model of audiogenic seizure assessed as decrease in sound-induced wild running at 30 mg/kg,sc for 8 hrs followed by audiogenic seizure induction by audiogenic seizure assay (Rvb=100%); format: functional; parameters: scale not given: the % may be the effect or the level left
In short: (§6)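 Adult male mice (10–17 wk). Single s.c. dose (0, 10, 20 or 30 mg/kg) in 20% (wt/vol) hydroxypropyl-β-cyclodextrin vehicle; AGS induced 8 h later. Mouse acclimated 2 min in a clear acrylic two-chamber box, then exposed to a 124 dB sound. Scored as percentage of animals showing each sequential phase (wild running, seizure, death by respiratory arrest); χ2 test against vehicle.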

[12] = target: Serine/threonine-protein kinase PAK 4 (Homo sapiens, UniProt O96013); assay: Inhibition of PAK4 (unknown origin) by Z'-LYTE functional assay; in short: as §2
Mus musculus [13] = assay: as §5, with “death due to respiratory arrest” for “wild running”, “at 10 to” for “at”, “assay” for “assay (Rvb=100%)”; format: functional, organism-based; settings: dose 10-30 mg/kg; in short: as §6
Mus musculus [14] = assay: Protective activity in FVB.129P2-Pde6b+ Tyr c-ch/AntJ wild type mouse assessed as decrease in stereotypy count at 20 mg/kg, sc for 5 days by open field assay; format: functional, organism-based; settings: time 5.0 day
In short: (§7)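 Adult male WT and Fmr1 KO mice dosed s.c. at 20 mg/kg or vehicle for 5 d; tested 4–5.5 h after dosing. Single mouse in a novel open field for 30 min, tracked by infrared sensors in 1-min bins; bar-graph values averaged over minutes 18–30. Mice beyond 2 SD in total distance, or immobile for 5 consecutive minutes, were excluded.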

Mus musculus [15] = assay: Protective activity in FVB.129P2-Pde6b+ Tyr c-ch/AntJ wild type mouse assessed as motor coordination at 20 mg/kg, sc and measured for 4 to 5.25 hrs by rotarod test; format: functional, organism-based; settings: time 4-5.25 hrs
In short: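 Adult male WT and Fmr1 KO mice tested 4–5.5 h after s.c. 20 mg/kg or vehicle. Latency to fall or jump off the rotating cylinder recorded (max 3 min). Three trials per mouse, 30–40 min apart; per-mouse average latency compared.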

Mus musculus [16] = assay: Anti-seizure activity against 124dB loud auditory stimulus induced Fmr1 knockout FVB.129P2-Fmr1tm1Cgr/J mouse model of audiogenic seizure assessed as decrease in sound-induced wild running at 20 mg/kg,sc for 8 hrs followed by audiogenic seizure induction by audiogenic seizure assay (Rvb=100%); format: functional; parameters: scale not given: the % may be the effect or the level left; in short: as §6
Mus musculus [17] = assay: Anti-seizure activity against 124dB loud auditory stimulus induced Fmr1 knockout FVB.129P2-Fmr1tm1Cgr/J mouse model of audiogenic seizure assessed as decrease in sound-induced seizure at 20 mg/kg,sc and measured after 5 days by audiogenic seizure assay (Rvb=100%); format: functional; parameters: scale not given: the % may be the effect or the level left; settings: time 5 day
In short: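 Fmr1 KO mice received one s.c. dose of vehicle or 20 mg/kg in hydroxypropyl-β-cyclodextrin; the AGS assay (124 dB stimulus after 2 min acclimation) was run 5 d later. Seizure incidence recorded.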

Mus musculus [18] = assay: Protective activity in Fmr1 knockout FVB.129P2-Fmr1tm1Cgr/J mouse assessed as decrease in apical dendritic spine density in layer II/III pyramidal neurons segment 5 at 20 mg/kg, sc and measured after 8 hrs by Golgi-Cox technique analysis; format: functional, organism-based; in short: as §1
Mus musculus [19] = assay: Protective activity in Fmr1 knockout FVB.129P2-Fmr1tm1Cgr/J mouse model of Fragile X syndrome assessed as decrease in distance travelled at 20 mg/kg, sc for 5 days and measured during 18 to 30 mins by open field assay; format: functional, organism-based; settings: time 5.0 day; in short: as §7
Mus musculus [20] = assay: Protective activity in Fmr1 knockout FVB.129P2-Fmr1tm1Cgr/J mouse assessed as decrease in apical dendritic spine density in layer II/III pyramidal neurons segment 3 at 20 mg/kg, sc and measured after 8 hrs by Golgi-Cox technique analysis; format: functional, organism-based; in short: as §1

Serine/threonine-protein kinase PAK 2, sequence (Q13177 whole entry, canonical isoform): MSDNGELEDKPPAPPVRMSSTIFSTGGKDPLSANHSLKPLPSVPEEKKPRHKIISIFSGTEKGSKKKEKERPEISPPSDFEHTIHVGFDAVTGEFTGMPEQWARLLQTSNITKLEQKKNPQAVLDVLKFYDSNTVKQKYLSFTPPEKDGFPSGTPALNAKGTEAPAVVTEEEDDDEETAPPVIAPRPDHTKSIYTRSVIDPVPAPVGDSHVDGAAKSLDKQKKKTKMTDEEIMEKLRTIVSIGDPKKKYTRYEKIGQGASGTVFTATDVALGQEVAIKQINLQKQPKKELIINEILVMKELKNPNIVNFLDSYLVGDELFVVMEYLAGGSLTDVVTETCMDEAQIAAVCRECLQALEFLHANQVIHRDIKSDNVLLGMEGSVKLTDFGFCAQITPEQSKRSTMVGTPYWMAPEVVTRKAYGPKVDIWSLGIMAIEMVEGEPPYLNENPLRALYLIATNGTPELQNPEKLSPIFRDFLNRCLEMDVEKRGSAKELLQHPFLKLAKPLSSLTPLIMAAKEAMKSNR
Serine/threonine-protein kinase PAK 4, sequence (O96013 whole entry): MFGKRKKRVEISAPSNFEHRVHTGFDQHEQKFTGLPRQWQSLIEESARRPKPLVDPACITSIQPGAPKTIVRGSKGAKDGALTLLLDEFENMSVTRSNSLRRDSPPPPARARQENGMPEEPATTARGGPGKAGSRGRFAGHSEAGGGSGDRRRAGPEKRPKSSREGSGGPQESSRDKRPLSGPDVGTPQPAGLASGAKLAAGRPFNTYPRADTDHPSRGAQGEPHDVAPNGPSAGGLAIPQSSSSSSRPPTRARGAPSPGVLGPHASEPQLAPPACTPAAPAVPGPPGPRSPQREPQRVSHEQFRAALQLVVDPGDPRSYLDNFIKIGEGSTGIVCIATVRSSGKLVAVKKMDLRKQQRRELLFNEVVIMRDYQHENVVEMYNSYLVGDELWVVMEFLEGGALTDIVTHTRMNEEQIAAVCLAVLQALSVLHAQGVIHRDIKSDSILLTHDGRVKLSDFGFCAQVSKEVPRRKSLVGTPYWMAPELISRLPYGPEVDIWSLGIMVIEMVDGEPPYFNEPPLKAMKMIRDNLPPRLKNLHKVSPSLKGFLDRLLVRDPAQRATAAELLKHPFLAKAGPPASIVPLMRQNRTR

With `CCn1c(=O)c(-c2ccc(Cl)cc2Cl)cc2cnc(Nc3ccc(N4CCNCC4)c(F)c3)nc21` the Activity [1] was “Non-Toxic”, the Activity (Mus musculus [2]) was “Active” and the IC50 [3] was 39.5 nM. The Activity (Mus musculus [4]) was “inactive”, the Drug uptake [5] was “Active” and the Activity (Mus musculus [6]) was “inactive”. The Ct [7] was 951 ng/g, the concentration at 1 h [8] was 155 ng/g and the Drug uptake [9] was “Active”. The Activity (Mus musculus [10]) was “inactive”, the Activity (Mus musculus [11]) was 0% and the IC50 [12] was 779 nM. For the same compound, the Activity (Mus musculus [13]) was “Dose-Dependent Effect”, the Activity (Mus musculus [14]) was “Active” and the Activity (Mus musculus [15]) was “inactive”. For the same compound, the Activity (Mus musculus [16]) was 25%, the Activity (Mus musculus [17]) was 100% and the Activity (Mus musculus [18]) was “inactive”. For the same compound, the Activity (Mus musculus [19]) was “Active” and the Activity (Mus musculus [20]) was “Active”.
